# Assay outcomes from PubChem BioAssay.
# CHO parental Ca – ATP-evoked calcium signal inhibitors, parental CHO, primary screen, counter-screen for OX1R antagonist project, cell-based, fluorescence, Fluo-8 calcium dye; inhibition, % at 5.6 µM; parental CHO-K1, ATP-induced calcium, Fluo-8 fluorescence; 330,000 tested, 0.63% active;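 active = inhibition above that plate's mean sample inhibition plus 3 SD, cut at about 26% in these data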;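 note: 0% = ATP-challenged DMSO wells and 100% = DMSO wells without ATP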
#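 Test system: untransfected parental CHO cell line; also added: ATP stimulus; dosing: 5.6 µM, single dose; signal: calcium-sensitive Fluo-8 fluorescence; measure: percent inhibition of ATP-evoked calcium rise, normalized to controls; benchmarks: low control ATP plus DMSO, high control DMSO only; replication: one well per compound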
# GalR3 antag – GalR3 antagonists in HEK293 cells, primary screen, cell-based, fluorescence readout. HEK293 GalR3-CNG cAMP membrane potential fluorescence; galR3 body fused to GalR1 C-terminus. inhibition, % at 3 µM. 360,000 tested, 0.44% active. AID 651719, 2012;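 active = inhibition above the screen-wide average plus 3 SD, cut at about 13% in these data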;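 note: forskolin and galanin both at EC90 stimulate the cells; cAMP rise reported by CNG channel membrane potential dye signal; 0% = forskolin plus galanin with DMSO and 100% = forskolin alone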
# Target sequence (O60755 1-299 limits assumed): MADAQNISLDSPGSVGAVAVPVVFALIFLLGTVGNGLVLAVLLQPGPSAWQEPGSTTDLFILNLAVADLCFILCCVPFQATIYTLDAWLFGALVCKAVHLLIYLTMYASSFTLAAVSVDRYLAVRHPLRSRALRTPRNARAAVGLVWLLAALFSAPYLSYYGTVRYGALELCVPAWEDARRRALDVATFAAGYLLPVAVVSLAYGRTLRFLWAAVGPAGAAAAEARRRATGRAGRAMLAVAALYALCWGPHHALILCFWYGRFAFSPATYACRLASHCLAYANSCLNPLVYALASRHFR
# OX1R antag-1 – antagonists of human orexin 1 receptor (OX1R) | 330,000 tested, 1.8% active | inhibition, % at 6.6 µM | Orexin/Hypocretin receptor type 1 (Homo sapiens), O43613 | OX1R-expressing cells, FRET antagonist read-out; in the data active = inhibition mostly above about 38%, no sharp cut-off; inactive = mostly below about 40%;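 note: 0% = agonist challenge alone and 100% = reference antagonist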
# OX1R antag-2 – OX1R (HCRTR1) antagonists, primary screen, fluorescence, CHO/OX1R cells, Fluo-8 calcium, orexin A; Orexin/Hypocretin receptor type 1 (Homo sapiens), O43613; Fluo-8 calcium fluorescence; inhibition, % at 5 µM; 330,000 tested, 0.43% active; AID 434989, 2010;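 active = inhibition above its plate's threshold, mean inhibition of all tested compounds on the plate plus 3 SD, cut at about 37% in these data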;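 note: 0% = orexin A challenge wells and 100% = SB-334867-A antagonist wells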
# GPR7 antag – GPR7 receptor antagonists, primary screen, cell-based, fluorescence, single concentration | Neuropeptides B/W receptor type 1 (Homo sapiens), P48145 | GPR7-expressing cells, fluorescence antagonist assay | inhibition, % at 4.4 µM | 290,000 tested, 1.1% active; in the data active = inhibition above about 16%, passing the limit was not always enough;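 note: cells stimulated with the agonist NPW; 0% = agonist with vehicle and 100% = vehicle without agonist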
# Target sequence (P48145 whole entry, looked up): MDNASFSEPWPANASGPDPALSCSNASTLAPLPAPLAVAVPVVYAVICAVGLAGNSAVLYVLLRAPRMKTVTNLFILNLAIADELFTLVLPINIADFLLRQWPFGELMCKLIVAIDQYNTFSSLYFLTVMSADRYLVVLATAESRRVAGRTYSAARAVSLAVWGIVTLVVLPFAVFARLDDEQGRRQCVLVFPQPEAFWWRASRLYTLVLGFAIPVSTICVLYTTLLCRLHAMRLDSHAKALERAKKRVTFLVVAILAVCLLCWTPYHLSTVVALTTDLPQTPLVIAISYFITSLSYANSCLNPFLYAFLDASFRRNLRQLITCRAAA
# The depositor's hits bear a star; / = no result shown. A selection: hits, their analogues and other compounds. The true share with any hit is near 3.1%.
SMILES,CHO parental Ca,GalR3 antag,OX1R antag-1,OX1R antag-2,GPR7 antag
C[C@@H]1CN([C@H](C)CO)C(=O)Cc2cc(NS(=O)(=O)c3cn(C)cn3)ccc2O[C@H]1CN(C)S(=O)(=O)c1ccc(Cl)cc1,-12,-7,0,4,/
CC(=O)c1c(C)[nH]c(C(=O)OCC(=O)c2ccc(Br)cc2)c1C,/,-7,/,/,/
Cc1cc(C(=O)N/N=C\c2cc(C(C)(C)C)c(O)c(C(C)(C)C)c2)n[nH]1,-8,-7,11,-19,-27
CCOC(=O)c1oc2cccc(O)c2c1C,-5,-6,39*,-14,-6
Nc1[nH]c(C(=O)c2ccccc2)c(-c2ccccn2)c1C(=O)c1c[nH]c2ccc(F)cc12,/,-8,/,/,/
CN(C)c1ccc(C(=O)c2ccc(N(C)C)c3ccccc23)cc1,70*,1,55*,32,7
COC(=O)[C@]12C[C@H](CC(=O)NCc3ccccc3)C(=O)N(CCC3=CCCCC3)C1=C[C@H](COCc1ccccc1)O[C@@H]2C,/,-11,/,/,/
COc1ccc2c(c1)oc1c(SCc3nc4ccccc4[nH]3)nc(C)nc12,-24,9,48*,16,/
CC(NC(=O)c1cc([N+](=O)[O-])cc([N+](=O)[O-])c1)c1ccc(-n2ccnc2)cc1 (stereo not given),-10,-2,64*,-22,-12
Cc1ccc2nc3nc(NCC4CCCO4)c(C(=O)NC4CCCC4)cc3c(=O)n2c1 (stereo not given),-17,9,43,-19,-10
COc1ccc(N(CC(=O)Nc2cccc(N(C)S(C)(=O)=O)c2)S(=O)(=O)c2ccc(F)cc2)cc1,-1,-7,32,4,-7
COc1ccc(/C=N/NC(=O)c2nn(-c3ccc(Cl)cc3)c(=O)c3c(N)scc23)cc1,-8,-3,52*,-14,-4
Cc1cccc(N(CC(O)CN2CCCC2)S(=O)(=O)c2ccccc2)c1 (stereo not given),-9,-5,6,-16,-2
N#C/C(=C/c1ccc(-c2ccc(S(N)(=O)=O)cc2)o1)c1nc2ccccc2s1,64*,0,20,80*,11
Nc1[nH]c(C(=O)c2ccccc2)c(-c2ccc3ccccc3c2)c1C(=O)NC1CC1,/,-6,/,/,/
CCNc1nc2nc3ccc(C)cn3c(=O)c2cc1C(=O)NCC1CCCO1 (stereo not given),-17,-4,64*,-23,-4
CC(Sc1nc2ccccc2c(=O)n1CC1CCCO1)C(=O)N(C)c1ccccc1 (stereo not given),-22,-2,32*,-19,/
Cc1ccc(C(C(=O)NCc2ccc(F)cc2)N(Cc2ccco2)C(=O)c2snc(C(N)=O)c2N)o1 (stereo not given),-8,0,11,-19,-7
Cc1ccc(NC(=O)C2CCN(S(=O)(=O)c3ccc4c(c3)OCCO4)CC2)c(O)c1,4,-5,18,-9,/
O=C(COC(=O)CCSc1ccc(F)cc1)NCc1ccc(F)cc1,-1,-5,6,-13,/
C[C@H](CO)N1C[C@H](C)[C@@H](CN(C)C(=O)Cc2ccccc2)OCc2cn(nn2)CCCC1=O,/,-5,/,/,/
Cc1cc(C)c(C(=O)N(C)C2CCCN(Cc3ccccc3F)C2)o1 (stereo not given),-20,0,15,-30,-11
Nc1ncnc(Nc2ccccn2)c1[N+](=O)[O-],6,-1,64*,-9,-9
CCOc1ccccc1N(CC(=O)Nc1c(C)n(C)n(-c2ccccc2)c1=O)S(=O)(=O)c1ccccc1,-9,4,57*,-2,-15
CCN(C[C@H]1N[C@@](CC)(C(=O)OC)[C@H]2C(=O)N(C)C(=O)[C@@H]12)S(=O)(=O)c1ccccc1,-18,-2,2,19,/
SMILES,CHO parental Ca,GalR3 antag,OX1R antag-1,OX1R antag-2,GPR7 antag
Cc1cc(NC(=O)Cc2cn(Cc3ccccc3)c3ccccc23)ccc1Oc1cccnc1,/,-1,/,/,/
O=C(C1CC1)N(CCN(Cc1ccccc1)C(=O)C1CC1)Cc1ccccc1,-37,-7,11,-30,43*
O=S(=O)(Cc1ccccc1)Nc1ccc(F)cc1,/,-3,/,/,-8
Cc1ccc(CN=c2c([N+](=O)[O-])nn(-c3ccc(Cl)cc3)n2O)cc1,-6,-5,23,-4,7
O=C(NCc1ccco1)c1ccc2nc3sc4c(c3c(=O)n2c1)CCCC4,-22,/,87*,-1,4
C=CCn1cc(CN2CCC(C(=O)Nc3cccc(-c4cccc(F)c4)c3)CC2)c(C)n1,1,-6,22,-4,12
Cc1ccc(NC(=O)C2CCCN(S(=O)(=O)c3ccc(-n4cnnn4)cc3)C2)cc1 (stereo not given),-16,-8,6,-16,14
CC(NC(=O)COC(=O)c1cc(=O)c2ccccc2o1)c1ccccc1 (stereo not given),-17,-3,0,-9,/
CCc1nnc(N/N=C/c2ccc(O)c(OC)c2)n1N,1,-9,59*,-1,-4
O=C(CCN1C(=O)/C(=C/c2ccccc2)SC1=S)NC1CCS(=O)(=O)C1 (stereo not given),-9,3,24,-24,-17
O=C(Cc1cccc2ccccc12)NNC(=O)c1ccc(Br)o1,-14,-10,51*,14,7
O=C(Nc1ccc(S(=O)(=O)N2CCOCC2)cc1)c1cc(-c2cc(Cl)ccc2O)n[nH]1,13,1,16,2,20*
Cc1ccccc1CSc1nnc(-c2ccco2)n1Cc1ccco1,-27,-9,68*,5,17*
CN(CC(=O)Nc1ccc(Cl)cc1F)C1CCS(=O)(=O)C1 (stereo not given),-2,-8,-1,2,/
Cc1cc(NC(=O)CSc2ccc(-c3ccc(Br)cc3)nn2)no1,-7,-2,10,-13,16
CCOCCCn1c(C)nc2c(c1=O)c1nc3ccccc3nc1n2-c1ccc(C)cc1,-12,/,0,2,-11
CC(C)(C)C(=O)OCCNc1nc(-c2ccccc2)nc2ccccc12,-17,-10,72*,-13,-6
N#C/C(=C\c1ccc(N2CCOCC2)o1)C(=O)Nc1ccc(O)cc1,11,-3,61*,12,7
CCN(C(=O)CN1C(=O)S/C(=C\c2ccc(F)cc2)C1=O)C1CCS(=O)(=O)C1 (stereo not given),-6,3,41*,-20,6
COc1ccc(/C=C2\SC(=N)N(c3nccs3)C2=O)cc1OC,26*,5,73*,28,-8
Cc1cccc(N2C(=O)CN(Cc3ccccc3)C2=S)c1,-3,-10,3,-27,0
O=C(COC(=O)c1ccc([N+](=O)[O-])o1)NC1CCCCC1,-4,-5,24*,-30,/
O=C(COC(=O)c1ccc([N+](=O)[O-])s1)NNC(=O)c1ccccc1,3,/,57*,5,/
CCN(CC)CCn1c(=S)[nH]c2cc(C(=O)N3CC=C(c4ccccc4)CC3)ccc2c1=O,-3,-7,4,-18,-3
